Results on two molecules are retold here after article PMC3790193 (British Journal of Cancer, 2013).

Structures are written as SMILES. Like-named read-outs stand apart in the source and are kept apart here.

For orientation: half-life means the time in which the quantity being followed falls by half. Read a low half-life as fast loss. Usually AUC stands for concentration integrated over time.

The subject of data set [1] is Calu-6 cells. The data set is described as follows: Orthotopic lung cancer model, tumour burden. In kind it is in vivo, Rowett nude rats. The note with it: for reduction in tumour burden: vs vehicle. In outline:
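Calu-6 cells instilled orotracheally into male nude rats. From 3 weeks, groups of 20 received saline, 2 mg kg−1 i.p., or 0.6 mg kg−1 aerosol on 4 consecutive days over 4 weeks. At 7 weeks, lungs weighed; burden = tumour-bearing minus normal lung weight (rats without tumour cells). Lungs inflated with 10% neutral-buffered formalin at 25 cm for 6 h; 5-μm paraffin sections, H&E. t-test/ANOVA.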

The format of data set [2] is in vivo, Rowett nude rats. The note with it: for half-life / AUC: male, Rowett nude (Cr:NIH-ru), rat. In outline:
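Male Rowett nude rats dosed once with drug in saline: 2 mg kg−1 i.p., or aerosol over 90 min nose-only (0.6 mg kg−1 deposited). Deposited dose = aerosol concentration × minute volume × time × deposition fraction (~10%) ÷ body weight. Three rats per group killed at each of 11 times over 96 h. Plasma and lung extracted by solid-phase extraction; LC/MS/MS on C18 column (25 °C), positive ESI. Non-compartmental analysis of per-time-point means.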

A further data set is described as follows: Aerosol characterisation. In kind it is physicochemical. The note with it: nebulised solution 5 mg ml^−1, Pari LC Plus nebulisers. In outline:
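Aerosol from a 5 mg ml−1 solution made by three jet nebulisers, piped through a ~24 in, 1.58-cm stainless tube into a 52-port flow-past nose-only chamber (exhaust ~14 l min−1). Concentration measured gravimetrically on membrane filters. Particle size sampled from the breathing zone with a Mercer-style cascade impactor at ~2.0 l min−1; MMAD calculated from the impactor data.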

Data set [3] concerns Calu-6 cells. The note with it: systemic delivery, previous study; ref Belinsky et al, 2011; cited from earlier work.
For data set [4], the system named is Calu-6 tumours. The data set is described as follows: Gene expression in lung tumours. In kind it is in vivo, Rowett nude rats. In outline:
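Male nude rats (8–10 weeks) given orotracheal Calu-6 cells. From week 3 they received saline, 2 mg kg−1 i.p., or 0.6 mg kg−1 aerosol on 4 consecutive days for 4 weeks. Five tumours from each of four rats per group; RNA by TRI-reagent, 1 μg reverse transcribed; TaqMan qPCR normalised to GAPDH. 2−ΔΔCt relative to vehicle tumours; triplicate assays; mean±s.e.m.; two-sample t-test.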

The subject of data set [5] is Calu-6 tumours. The data set is described as follows: Gene methylation profiling of tumours. In kind it is in vivo, Rowett nude rats. The essentials: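 Bisulphite-treated DNA from Calu-6 lung tumours (three per rat, four rats per group: vehicle, i.p. or aerosol) run on HM450K arrays. Normal bronchial epithelial lines from three never smokers used as reference. Probes from 200 bp 5′ of TSS through 5′-UTR; X, Y and imprinted genes excluded. Background corrected by normal-exponential method; β-values 0–1. Genes with normal β ⩾0.2 excluded. Vehicle β ⩾0.45 counted as methylated; ⩾20% β drop counted as demethylation.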

In the next data set the test system is lung cancer. Conditions: nebuliser, ref Lemarie et al, 2011, cited from earlier work.
[6] abbreviates: aerosol, 0.6 mg kg^−1 inhaled deposited dose, 90 min nose-only, single dose.
Setting [7] is: plasma, inhaled or intranasal, 0.6 mg/kg.
Where [8] appears, read: systemic, intraperitoneal injection 2 mg kg^−1, single dose.

With `Nc1ncn([C@@H]2O[C@H](CO)[C@@H](O)[C@H]2O)c(=O)n1` [5-Aza, 5-azacytidine], the “Lung weight, mean±s.d.” value in the data set on Calu-6 cells [1] (aerosol 0.6 mg kg^−1, 4 consecutive days over 4 consecutive weeks, N=17) was found to be 3.72 ± 0.82 g; in the data set on Calu-6 cells [1] (systemic 2 mg kg^−1, 4 consecutive days over 4 consecutive weeks, N=18), 3.58 ± 0.95 g. Also, the “reduction in tumour burden” value with Calu-6 cells [1] (aerosol delivery over 4 weeks) was determined as 29%; in the data set with Calu-6 cells [1] (systemic delivery over 4 weeks), 34%. Moreover, the “removal of the pleomorphic cell population of tumours” value with Calu-6 cells [1] (inhaled delivery, histology (not shown)) is “equally effective as systemic delivery”. Moreover, the “weight gain of rats” value in the data set on Calu-6 cells [1] (irrespective of treatment route) is on record as 15–20%. For the same molecule, the results for the “AUC Lung” value in data set [2] (setting [6]) and in data set [2] (setting [8]) were 8460 ng·h/mL and 1082 ng·h/mL, respectively. For the same molecule, the “Concentrationmax Lung” value in data set [2] (setting [6]) was 7883 ng/mL; in data set [2] (setting [8]), 2147 ng/mL. In addition, the “Concentrationmax Plasma” value was 893 ng/mL in data set [2] (setting [6]) and 15 492 ng ml^−1 in data set [2] (setting [8]). Further, the half-life in data set [2] (lung, inhaled or intranasal, 0.6 mg/kg) was 110 min; in data set [2] (lung, ip, 2 mg/kg), 8.4 min; in data set [2] (setting [7]), 74.4 min; in data set [2] (plasma, ip, 2 mg/kg), 25.2 min. In addition, the exposure (AUC) was determined as 1890 ng·h/mL in data set [2] (setting [7]) and 19100 ng·h/mL in data set [2] (plasma, ip, 2 mg/kg). Also, the “average MMAD (mean mass aerodynamic diameter)” value in the data set “Aerosol characterisation” was found to be 0.71 μm. In addition, in the data set on Calu-6 cells [3], the “pleomorphic cell population in residual tumour” value was < 5 % of the residual tumour. The “effect on the expression of Bik” value in the data set on Calu-6 tumours [4] (aerosol delivery compared with systemic delivery, P<0.001) is recorded as “more profound effect”. The “expression of p21 (WAF1)” value in the data set on Calu-6 tumours [4] (following systemic or aerosol delivery) is given as “increased to a similar extent”. Further, the “average number of genes showing ⩾20% demethylation” value with Calu-6 tumours [5] (aerosol delivery) stood at 521 genes; in the data set with Calu-6 tumours [5] (systemic delivery), 352 genes. Moreover, in the data set on Calu-6 tumours [5] (aerosol delivery, on average), the “genes classified as methylated in the Calu-6 tumours that responded” value is given as “approximately 50%”. Besides, the “genes commonly demethylated in 75% of tumours” value is 501 genes in the data set with Calu-6 tumours [5] (aerosol exposure) and 275 genes in the data set with Calu-6 tumours [5] (systemic exposure). In addition, the “genes in common across all tumours demethylated ⩾20%” value with Calu-6 tumours [5] (aerosol-treated rats) was 300 genes; with Calu-6 tumours [5] (systemic treatment), 20 genes.

For `Nc1ccn([C@@H]2O[C@H](CO)[C@@H](O)C2(F)F)c(=O)n1` [Gemcitabine], the “total dose delivered to the lungs, on average” value in the data set with lung cancer (1 day per week for 9 consecutive weeks) was 42±16%. Also, the toxicity entry with lung cancer is “no haematologic toxicity, nephrotoxicity, or neurotoxicity were observed”.
